Reference: ChEMBL document CHEMBL5058577, “EUbOPEN Chemogenomics Library 2 (Multiplex)” (2022)
Several values for one entry are separate records, joined by “and”; a condition that tells them apart may be missing. Equal values may be shown once.

Tested on: Fibroblast
Experiment: Multiplex assay against human fibroblast
Format: toxicity, cell-based
Settings: 10 µM, compound concentration 10 uM
Procedure, shortened: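 At seeding, live cells were stained with Hoechst33342, BioTracker Green Microtubule Cytoskeleton Dye, MitoTracker Red and Annexin V Alexa Fluor 680. After compound addition they were imaged on a CQ1 microscope at 37°C and 5% CO2, and CellPathfinder machine-learning gating sorted them into Hoechst high-intensity objects or normal cells, with normal cells further split into healthy, pyknosed or fragmented nuclei and pyknosed cells into mitotic or apoptotic. Tubulin, mitochondrial-mass and membrane-permeability phenotypes are given as per cents of cells with healthy nuclei.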

With `CC(=O)O[C@H]1C(=O)[C@@]2(C)[C@H]([C@H](OC(=O)c3ccccc3)[C@]3(O)C[C@H](OC(=O)[C@H](O)[C@@H](NC(=O)c4ccccc4)c4ccccc4)C(C)=C1C3(C)C)[C@]1(OC(C)=O)CO[C@@H]1C[C@@H]2O` [PACLITAXEL] the “Population Apoptotic (%)” value (12 h, replicate 1) was 65% and 41%, the “Population Fragmented Nuclei (%)” value (12 h, replicate 1) was 19% and 23% and the “Population Healthy Nuclei (%)” value (12 h, replicate 1) was 63% and 56%. The “Population Hoechst High Intensity Objects (%)” value (12 h, replicate 1) was 5% and 3%, the “Population Membrane Permeable-Phenotype (%)” value (12 h, replicate 1) was 0% and 1% and the “Population Mitochondria Different-Phenotype (%)” value (12 h, replicate 1) was 10% and 9%. The “Population Mitotic Cells (%)” value (12 h, replicate 1) was 34% and 58%, the “Population Normal (%)” value (12 h, replicate 1) was 94% and 96% and the “Population Pyknosed Nuclei (%)” value (12 h, replicate 1) was 16% and 19%. For the same compound, the “Population Tubulin-Different-Phenotype (%)” value (12 h, replicate 1) was 17% and 19%, the “Total Cell Count” value (12 h, replicate 1) was 167 and 151 and the “Population Apoptotic (%)” value (12 h, replicate 2) was 39% and 43%. For the same compound, the “Population Fragmented Nuclei (%)” value (12 h, replicate 2) was 34% and 32%, the “Population Healthy Nuclei (%)” value (12 h, replicate 2) was 39% and 32% and the “Population Hoechst High Intensity Objects (%)” value (12 h, replicate 2) was 1%. The “Population Membrane Permeable-Phenotype (%)” value (12 h, replicate 2) was 6% and 8%, the “Population Mitochondria Different-Phenotype (%)” value (12 h, replicate 2) was 13% and 19% and the “Population Mitotic Cells (%)” value (12 h, replicate 2) was 60% and 56%. For the same compound, the “Population Normal (%)” value (12 h, replicate 2) was 98%, the “Population Pyknosed Nuclei (%)” value (12 h, replicate 2) was 25% and 34% and the “Population Tubulin-Different-Phenotype (%)” value (12 h, replicate 2) was 44% and 52%. The “Total Cell Count” value (12 h, replicate 2) was 111 and 142, the “Population Apoptotic (%)” value (24 h, replicate 1) was 70% and 60% and the “Population Fragmented Nuclei (%)” value (24 h, replicate 1) was 19% and 21%. The “Population Healthy Nuclei (%)” value (24 h, replicate 1) was 63% and 58%, the “Population Hoechst High Intensity Objects (%)” value (24 h, replicate 1) was 1% and 3% and the “Population Membrane Permeable-Phenotype (%)” value (24 h, replicate 1) was 0% and 1%. The “Population Mitochondria Different-Phenotype (%)” value (24 h, replicate 1) was 9% and 13%, the “Population Mitotic Cells (%)” value (24 h, replicate 1) was 29% and 40% and the “Population Normal (%)” value (24 h, replicate 1) was 98% and 96%. For the same compound, the “Population Pyknosed Nuclei (%)” value (24 h, replicate 1) was 16% and 20%, the “Population Tubulin-Different-Phenotype (%)” value (24 h, replicate 1) was 12% and 24% and the “Total Cell Count” value (24 h, replicate 1) was 164 and 155. The “Population Apoptotic (%)” value (24 h, replicate 2) was 30% and 62%, the “Population Fragmented Nuclei (%)” value (24 h, replicate 2) was 36% and 27% and the “Population Healthy Nuclei (%)” value (24 h, replicate 2) was 45% and 43%. For the same compound, the “Population Hoechst High Intensity Objects (%)” value (24 h, replicate 2) was 2% and 4%, the “Population Membrane Permeable-Phenotype (%)” value (24 h, replicate 2) was 6% and 11% and the “Population Mitochondria Different-Phenotype (%)” value (24 h, replicate 2) was 10% and 19%. The “Population Mitotic Cells (%)” value (24 h, replicate 2) was 70% and 37%, the “Population Normal (%)” value (24 h, replicate 2) was 97% and the “Population Pyknosed Nuclei (%)” value (24 h, replicate 2) was 18% and 29%. The “Population Tubulin-Different-Phenotype (%)” value (24 h, replicate 2) was 40% and 48%, the “Total Cell Count” value (24 h, replicate 2) was 114 and 125 and the “Population Apoptotic (%)” value (48 h, replicate 1) was 76% and 84%. For the same compound, the “Population Fragmented Nuclei (%)” value (48 h, replicate 1) was 31% and 28%, the “Population Healthy Nuclei (%)” value (48 h, replicate 1) was 50% and 53% and the “Population Hoechst High Intensity Objects (%)” value (48 h, replicate 1) was 4%. The “Population Membrane Permeable-Phenotype (%)” value (48 h, replicate 1) was 0%, the “Population Mitochondria Different-Phenotype (%)” value (48 h, replicate 1) was 16% and 18% and the “Population Mitotic Cells (%)” value (48 h, replicate 1) was 23% and 16%. The “Population Normal (%)” value (48 h, replicate 1) was 95%, the “Population Pyknosed Nuclei (%)” value (48 h, replicate 1) was 17% and the “Population Tubulin-Different-Phenotype (%)” value (48 h, replicate 1) was 20% and 23%. The “Total Cell Count” value (48 h, replicate 1) was 177 and 150, the “Population Apoptotic (%)” value (48 h, replicate 2) was 54% and 56% and the “Population Fragmented Nuclei (%)” value (48 h, replicate 2) was 48% and 41%. For the same compound, the “Population Healthy Nuclei (%)” value (48 h, replicate 2) was 42% and 47%, the “Population Hoechst High Intensity Objects (%)” value (48 h, replicate 2) was 0% and 1% and the “Population Membrane Permeable-Phenotype (%)” value (48 h, replicate 2) was 3% and 8%. The “Population Mitochondria Different-Phenotype (%)” value (48 h, replicate 2) was 9% and 14%, the “Population Mitotic Cells (%)” value (48 h, replicate 2) was 45% and 43% and the “Population Normal (%)” value (48 h, replicate 2) was 100% and 98%. For the same compound, the “Population Pyknosed Nuclei (%)” value (48 h, replicate 2) was 8% and 11%, the “Population Tubulin-Different-Phenotype (%)” value (48 h, replicate 2) was 40% and 54% and the “Total Cell Count” value (48 h, replicate 2) was 129 and 146.
